This passage reports IC50 and MIC results from ChEMBL document CHEMBL1833874, “Α-pyrones and diketopiperazine derivatives from the marine-derived actinomycete Nocardiopsis dassonvillei HR10-5” (J Nat Prod, 2011).

pIC50: −log10 of the molar value. Converted amounts (≈) assume the structure as drawn.

The subject of one experiment is HL-60. The experiment in a line: Cytotoxicity against human HL60 cells after 72 hrs by MTT assay. Type of experiment: functional, cell-based. To be noted: HL-60, 72 h. The essentials: (§1)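 HL-60 cells were assayed by MTT and A549 cells by SRB. Read-out is IC50, given in μM.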
The next experiment relates to A549. The experiment in a line: Cytotoxicity against human A549 cells after 24 hrs by SRB assay. Type of experiment: functional. A digest of the protocol: as §1
A general note: In SRB staining, fixed cells bind dye roughly in proportion to their protein.

For a further experiment, the system named is Bacillus subtilis. The experiment in a line: Antibacterial activity against Bacillus subtilis by agar dilution method. In kind it is functional. The essentials: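 Agar dilution, with the same panel also run against E. coli, A. aerogenes, P. aeruginosa, S. aureus and C. albicans. Read-out is the MIC, given in μM.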

Take `COc1ccc(/C=c2/c(OC)n/c(=C\c3ccccc3)c(=O)n2C)cc1` [NOCAZINE B]: the negative-log IC50 (pIC50) (as a rule, the negative decadic logarithm of the IC50, by convention in mol/L) in the experiment on HL-60 is not above 4.00. Also, in the experiment on A549, the IC50 entry is recorded as “>=100 uM”.
Regarding `CC/C=C(\C)c1ccc(C)c(=O)o1` [NOCAPYRONE F], in the experiment with HL-60, the pIC50 is not above 4.00. For the same molecule, in the experiment on A549, the IC50 entry was “>=100 uM”. Also, in the experiment on Bacillus subtilis, the minimum inhibitory concentration (MIC) (as a rule, the lowest concentration found to suppress growth) worked out at 14 µM (≈ 2.5 µg/mL).
The matching figures for `CCc1ccc(/C(C)=C/[C@H](C)O)oc1=O` [NOCAPYRONE G]: not above 4.00, “>=100 uM” and 12 µM (≈ 2.5 µg/mL).
Take `OC[C@@H]1COC(c2ccccc2O)=N1` [NOCAZOLINE A]: in the experiment on HL-60, the pIC50 was not above 4.00. Besides, the IC50 result in the experiment on A549 is “>=100 uM”.
`CC/C=C(\C)c1ccc(CC)c(=O)o1` [NOCAPYRONE E]: the negative logarithm of the IC50 (pIC50) in the experiment on HL-60 was not above 4.00. Further, the IC50 result in the experiment with A549 is “>=100 uM”. Also, the MIC in the experiment with Bacillus subtilis amounted to 26 µM (≈ 5 µg/mL).
Regarding `COc1ccc(/C=C2/C(=O)N[C@@H](Cc3ccccc3)C(=O)N2C)cc1` [NOCAZINE C], the pIC50 in the experiment with HL-60 is not above 4.00. In addition, in the experiment on A549, the IC50 entry is listed as “>=100 uM”.
In the experiment with HL-60, `COc1ccc(/C=c2\nc(OC)/c(=C/c3ccc(OC)cc3)n(C)c2=O)cc1` [NOCAZINE A] showed a negative-log IC50 (pIC50) not above 4.00. In the experiment with A549, the IC50 result is recorded as “>=100 uM”.
